PG9 Ab binder – binders of HIV-1 gp120 antibody PG9, primary screen, biochemical, TR-FRET | 360,000 tested, 0.43% active | TR-FRET gp120-PG9 antibody binding | HIV-1 gp120 / PG9 antibody interaction | inhibition, % at 6.7 µM; in the data active means inhibition above about 8.5%
NR2E3 ag-1 – inhibitors of NR2E3-RetCOR corepressor binding, primary screen, NR2E3 agonist project, biochemical, TR-FRET, GST-NR2E3, biotin-RetCOR; inhibition of corepressor binding, % at 4.78 µM; 320,000 tested, 0.12% active; 1536-well; Photoreceptor-specific nuclear receptor (Homo sapiens), Q9Y5X4; AID 2300, 2010;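 active means percent inhibition above the cutoff of mean plus 3 SD of all tested compounds, set per screening campaign, cut at about 20% in these data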
Target sequence (Q9Y5X4 whole entry, looked up): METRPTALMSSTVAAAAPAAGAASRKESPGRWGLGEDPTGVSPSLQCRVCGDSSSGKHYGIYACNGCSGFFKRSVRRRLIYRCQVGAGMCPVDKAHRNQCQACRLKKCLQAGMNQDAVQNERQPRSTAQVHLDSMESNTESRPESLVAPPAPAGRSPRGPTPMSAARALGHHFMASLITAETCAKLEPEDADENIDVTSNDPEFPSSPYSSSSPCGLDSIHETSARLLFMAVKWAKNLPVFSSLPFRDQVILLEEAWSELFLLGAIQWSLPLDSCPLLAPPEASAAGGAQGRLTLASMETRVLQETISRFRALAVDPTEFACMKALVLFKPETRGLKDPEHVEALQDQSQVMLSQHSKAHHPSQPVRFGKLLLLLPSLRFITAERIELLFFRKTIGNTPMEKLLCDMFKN
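Test system – NR2E3–RetCOR corepressor complex · Quantity – NR2E3 fusion 1.35 nM · Buffer or medium – Tris pH 7.5 · Incubation – Compound–protein incubation for 5 h at 4 °C · Technique – TR-FRET, Eu(K)-anti-GST donor, streptavidin-D2 acceptor, ex 340, em 617/671 nm · Evaluation – percent inhibition of 671/617 nm emission ratio versus biotin and DMSO controls · Plate – 1536-well format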
NR1D1 modulator – modulators of Rev-erb alpha DNA binding, primary screen, biochemical, FITC-DNA, fluorescence polarization, uHTS; 370,000 tested, 0.79% active; Rev-erbα–FITC-DNA binding, 90 min; Nuclear receptor subfamily 1 group D member 1 (Homo sapiens), P20393; AID 1259318, 2017; activity, % at 10 µM;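 active means activity above about 14%, limit read from the data; passing the limit was not always enough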
NR2E3 ag-2 – NR2E3 agonists in two-hybrid cells, primary screen, cell-based, luminescence, CHO-S, Gal4-NCOR/VP16-NR2E3. inhibition of corepressor binding, % at 3.98 µM. Photoreceptor-specific nuclear receptor (Homo sapiens), Q9Y5X4. luciferase. 360,000 tested, 0.35% active;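 active means inhibition above the mean of all tested compounds plus 3 SD, cut at about 70% in these data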;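 further: higher means lower luciferase signal from less NR2E3 corepressor binding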
NR1D1 mod conf – modulators of Rev-erb alpha DNA binding, confirmation, biochemical, FITC-DNA, fluorescence polarization, single point; shares compounds with NR1D1 modulator; 90 min; activation, % at 25 µM; 3,000 tested, 61% active; AID 1259319, 2017;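 active means activation at or above a set limit, or at least 3 SD above the negative control mean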
RORg counter – modulation of RORgamma DNA binding, dose response, counter-screen for Rev-erb alpha modulator project, biochemical, fluorescence polarization, FITC-DNA | shares compounds with NR1D1 modulator | purified RORgamma protein-FITC-DNA binding | IC50, µM | 910 tested, 8% active;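 active means Compounds whose fitted half-maximal concentration for disrupting protein-DNA binding is below 10 micromolar; the record names Rev-erb in its text, so the target is in doubt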
Of the large screens only hits and unclear results are named; the others gave an inactive call (follow-up assays come after a bar, where shown). Rows were chosen to be rich in hits. Some 1.4% of all compounds tested hit in one or more screens of this group.

COc1cc2c3nnc(-c4ccc(F)cc4)c-3cn(Cc3ccccc3F)c2cc1OC	NR1D1 modulator 21 (no result: NR2E3 ag-1) | NR1D1 mod conf 39 | RORg counter inactive
O=C1N/C(=C\c2ccc(N3CCOCC3)c(F)c2)C(=O)N1Cc1ccccc1	NR1D1 modulator 28 | NR1D1 mod conf inactive
CC(=O)c1sc2c(c1OC(=O)c1ccc(Cl)cc1)c(=O)n(-c1ccccc1)c(=S)n2-c1ccccc1	NR1D1 modulator 44.7 (no result: NR2E3 ag-1) | NR1D1 mod conf inactive
COC(=O)C1(C)CCc2cc(OC)ccc2C1=O (stereo unspecified)	none
CC(C)CC(=O)Nc1cccc(-c2nc3ccccc3o2)c1	NR1D1 modulator 33.2 | NR1D1 mod conf 25.9
C#C[C@]1(O)CCC2C3CCc4cc(OC)ccc4C3CC[C@@]21C (stereo partly specified)	none (no result: PG9 Ab binder, NR2E3 ag-1, NR2E3 ag-2)
CC(C)Cn1c(=O)c(C(=O)Nc2ccccc2S(N)(=O)=O)c(O)c2ccccc21	NR1D1 modulator 55.6 | NR1D1 mod conf 28.7
Cc1nc(-c2ccccc2)nc2[nH]c(-c3ccccc3)cc(=O)c12	NR1D1 modulator 90 | NR1D1 mod conf 81 | RORg counter inactive
COc1ccccc1-c1cc(-c2ccccc2)nc(SC(C(N)=O)c2ccccc2)c1C#N (stereo unspecified)	NR1D1 modulator 39.2 | NR1D1 mod conf 20.2
COc1ccccc1C(=O)Nc1nnc(-c2ccc(F)cc2)s1	NR1D1 modulator 36.1 | NR1D1 mod conf 38.6 | RORg counter inactive
Cc1cccc2nc(-c3ccco3)c(Nc3ccccc3)n12	none
O=C1CCCN1c1ccc(S(=O)(=O)Nc2cccnc2)cc1	none
CC1CCCCN1C(=O)CSc1nc(C2CC2)nc2c1cnn2-c1ccccc1 (stereo unspecified)	none
C[C@H]1[C@@H](OC(=O)NCc2ccc(Cl)cc2)CC[C@@]23CCCN2C(=O)CCC[C@@H]13	none (no result: PG9 Ab binder, NR2E3 ag-1, NR2E3 ag-2)
O=C(Nc1cc(Cl)ccc1F)C1CCCN1S(=O)(=O)c1cccc2cccnc12 (stereo unspecified)	none (no result: PG9 Ab binder, NR2E3 ag-1, NR2E3 ag-2)
CCc1cccc(NC(=O)C2CCN(S(=O)(=O)c3ccc4[nH]c(=O)ccc4c3)CC2)c1	none
O=c1c2ccccc2n2c(-c3ccc(C(F)(F)F)cc3)nnc2n1Cc1ccccc1	none
Cc1ccc(C(=O)NNCC(=O)Nc2ccc(Cl)cc2F)cc1	NR1D1 modulator 18 (no result: NR2E3 ag-1) | NR1D1 mod conf inactive
Cc1ccc(OCC(=O)c2cc(C)n(C)c2C)c([N+](=O)[O-])n1	none
COc1ccc(C2C(C#N)=C(C)NC3=C2C(=O)c2ccccc23)cc1 (stereo unspecified)	NR1D1 modulator 81.2 | NR1D1 mod conf 53.6 | RORg counter inactive
NC(=O)CSc1nc2c(sc(=S)n2-c2ccccc2)c(=O)[nH]1	none (no result: NR2E3 ag-1)
N#C/C(=C/c1ccc(N2CCCCC2)o1)C(=O)Nc1ccc2ccccc2c1	NR1D1 modulator 67.2 (no result: NR2E3 ag-1) | NR1D1 mod conf 24.9
COC(=O)c1c(-c2ccccc2)csc1NC1=NS(=O)(=O)c2ccccc21	NR1D1 modulator 30.8 | NR1D1 mod conf inactive
COC(=O)C[C@H]1CC[C@@H]2[C@H](COc3ccc(NS(C)(=O)=O)cc3C(=O)N2C)O1	none (no result: PG9 Ab binder, NR2E3 ag-1, NR2E3 ag-2)
CCOc1ccc(C(CC(=O)O)NC(=O)c2sc3ccccc3c2Cl)cc1 (stereo unspecified)	none
C/C(=C/c1[nH]c(N)[n+](CC2CC2)c1Cc1ccccc1)Cn1[nH]c(=O)n(-c2ccccc2)c1=O	none (no result: PG9 Ab binder, NR2E3 ag-1, NR2E3 ag-2)
Cc1ccc(-c2csc3nc(CN(C)Cc4ccccc4)[nH]c(=O)c23)cc1	none
COCCN(Cc1cc2cc(C)ccc2n2nnnc12)C(=S)Nc1ccc(OC)cc1	none (no result: NR2E3 ag-1)
CN(C)c1ccc2nc3c(=O)[nH]c(=O)nc-3n(CC(O)C(O)C(O)CO)c2c1 (stereo unspecified)	NR1D1 modulator 32.8 | NR1D1 mod conf 37.2 | RORg counter inactive
Cc1c(Cl)cccc1NC(=O)Cn1cc(C(F)(F)F)cc(Cl)c1=O	NR1D1 modulator 43.6 | NR1D1 mod conf 42.7 | RORg counter inactive
CCn1c(SCC(=O)Nc2cc(C)on2)nc2sc(C)c(C)c2c1=O	NR1D1 modulator 27 (no result: NR2E3 ag-1, NR2E3 ag-2) | NR1D1 mod conf 35 | RORg counter inactive
Oc1c(Br)cc(Br)cc1/C=N/NC(=S)N[C@H]1CC2C=CC1C2 (stereo partly specified)	none
COc1cccc(-c2cc(=O)c3cc(NC(=O)c4ccccc4)ccc3[nH]2)c1	NR1D1 modulator 26.1 | NR1D1 mod conf inactive
COc1ccc(-c2cc(-c3nnc(SCC(=O)Nc4ccc(-c5nc6ccc(C)cc6s5)cc4)n3N)[nH]n2)cc1	none (no result: PG9 Ab binder, NR2E3 ag-1, NR2E3 ag-2)
Cc1nnsc1-c1onc(C)c1C(=O)Nc1cc(Cl)cc(Cl)c1	NR1D1 modulator 24.8 | NR1D1 mod conf inactive
COc1cc(C(=O)Nc2cc(-c3nc4cc(C)ccc4o3)ccc2C)cc(OC)c1OC	none
O=S(=O)(N1CCCCC1)N1CCN(CC(O)COc2ccc3cc(Br)ccc3c2)CC1 (stereo unspecified)	PG9 Ab binder 12, NR1D1 modulator 100 | NR1D1 mod conf 49 | RORg counter inactive
Cc1ccc(-n2c(SCC(=O)Nc3cccc(S(=O)(=O)NC4=NCCCCC4)c3)nc3ccccc3c2=O)cc1	NR1D1 modulator 79.8 | NR1D1 mod conf 42.4 | RORg counter inactive
CCOC(=O)c1sc2nc(NC(=O)COc3ccccc3)sc2c1C	NR1D1 modulator 22.7 | NR1D1 mod conf 14.0
Cc1ccccc1/C=C/c1cc[n+](C)cc1	none
O=c1[nH]c(-c2ccccc2F)nc2c1sc(=S)n2Cc1ccccc1	NR1D1 modulator 23.6 | NR1D1 mod conf inactive
CCCSc1nc(N)c(C#N)c(-c2ccc(C)cc2)c1C#N	NR1D1 modulator 66.4 | NR1D1 mod conf 32.5
Cc1ccc(S(=O)(=O)c2nnn3c2nc(N2CCN(c4ccccn4)CC2)c2ccccc23)cc1C	NR1D1 modulator 71.8 | NR1D1 mod conf 62.5 | RORg counter inactive
Cc1ccc(CN2C(=O)N/C(=C\c3ccc(N4CCOCC4)cc3)C2=O)cc1	none
Cc1ccc(-c2cccc3[nH]cc(C)c23)s1	none (no result: PG9 Ab binder, NR2E3 ag-1, NR2E3 ag-2)
O=C(COC(=O)c1ccc(O)cc1O)c1ccc2c(c1)OCO2	none
CCCc1cc2c(=O)c(-c3nc4ccccc4s3)c(COCC(=O)O)oc2cc1O	NR1D1 modulator 29.8 (no result: NR2E3 ag-1) | NR1D1 mod conf inactive
O=C(CNC(=O)Cc1ccccc1)NCC(=O)OCc1ccc(C(=O)c2ccccc2)cc1	NR1D1 modulator 21.7 (no result: PG9 Ab binder) | NR1D1 mod conf 19.7
O=C(OC12CCCN(C1)/C(=C/c1ccncc1)C2)c1ccccc1 (stereo unspecified)	none (no result: PG9 Ab binder, NR2E3 ag-1, NR2E3 ag-2)
COc1ccccc1CNC(=O)c1c(O)c2cc(OC)c(OC)cc2[nH]c1=O	NR1D1 modulator 28 | NR1D1 mod conf 19
O=C(CNCc1ccccc1[N+](=O)[O-])N1CCC2(CC1)OCCO2	none (no result: PG9 Ab binder, NR2E3 ag-1, NR2E3 ag-2)

Screening data as filed in PubChem.
